Source: ChEMBL document CHEMBL1799920, “Total synthesis and pharmacological characterization of solomonsterol A, a potent marine pregnane-X-receptor agonist endowed with anti-inflammatory activity” (J Med Chem, 2011)
The source made the active and inactive calls.

Legend:
Mus musculus [1] = assay: Antiinflammatory activity against trinitrobenzenesulfonic acid-induced colitis in human PXR expressing transgenic C57/BL6 mouse assessed as decrease in IL-12p70 protein level in colon at 10 mg/kg, ip qd after 5 days; format: functional, organism-based; design: dose 10 mg/kg; settings: C57Bl/6
Mus musculus [2] = assay: Antiinflammatory activity against trinitrobenzenesulfonic acid-induced colitis in human PXR expressing transgenic C57/BL6 mouse assessed as decrease in occurrence of diarrhea at 10 mg/kg, ip qd administered 3 days before TNBS challenge measured after 7 days; format: functional, organism-based; design: dose 10 mg/kg; settings: C57Bl/6
Outline: (§1)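 Male hPXR mice (human PXR on mouse PXR-null background). Fasted 16 h and lightly anaesthetised with ketamine/xylazine, then given TNBS 0.5 mg/mouse in 50% ethanol intrarectally in 150 μL. Drug was dissolved in DMSO, diluted in 1% methylcellulose and given i.p. once daily for 3 days before TNBS. Vehicle controls received methylcellulose. Mice were sacrificed 4 days after TNBS; n = 6–7 per group.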

THP-1 = assay: Inhibition of NF-kappaB p65 DNA binding activity in LPS-stimulated human THP1 cells at 10 uM after 3 hrs by electrophoretic mobility shift assay; format: cell-based
Outline: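 THP-1 cells were pretreated with compound (10 μM) or vehicle for 3 h, then LPS 1 μg/mL was added for 20 h. Nuclear extracts were incubated with biotinylated NF-κB probe for 20 min at room temperature, run on a 6% native gel and detected by chemiluminescence. Specificity was checked by cold-probe competition and p65 antibody supershift. Three independent experiments.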

Mus musculus [3] = assay: Antiinflammatory activity against trinitrobenzenesulfonic acid-induced colitis in human PXR expressing transgenic C57/BL6 mouse assessed as increase in IL-10 protein level in colon at 10 mg/kg, ip qd after 5 days by ELISA; format: functional, organism-based; design: dose 10 mg/kg; settings: C57Bl/6; outline: as §1
Mus musculus [4] = assay: Antiinflammatory activity against trinitrobenzenesulfonic acid-induced colitis in human PXR expressing transgenic C57/BL6 mouse assessed as decrease in colonic myeloperoxidase level at 10 mg/kg, ip administered on day 1 after TNBS challenge measured after 5 days; format: functional, organism-based; design: dose 10 mg/kg; settings: C57Bl/6
Outline: (§2)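 Therapeutic protocol in male hPXR mice. Colitis was induced with intrarectal TNBS 0.5 mg/mouse in 50% ethanol after a 16 h fast and light ketamine/xylazine anaesthesia. Drug at 10 mg/kg was given once daily from day 1 after TNBS. Mice were sacrificed 5 days after TNBS; n = 4–6 per group.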

Mus musculus [5] = assay: Antiinflammatory activity against trinitrobenzenesulfonic acid-induced colitis in human PXR expressing transgenic C57/BL6 mouse assessed as decrease in occurrence of diarrhea at 10 mg/kg, ip administered on day 1 after TNBS challenge measured after 5 days; format: functional, organism-based; design: dose 10 mg/kg; settings: C57Bl/6; outline: as §2
Mus musculus [6] = assay: Antiinflammatory activity against trinitrobenzenesulfonic acid-induced colitis in human PXR expressing transgenic C57/BL6 mouse assessed as decrease in presence of indurations in colon at 10 mg/kg, ip qd administered 3 days before TNBS challenge measured after 7 days; format: functional, organism-based; design: dose 10 mg/kg; settings: C57Bl/6; outline: as §1
Mus musculus [7] = assay: Antiinflammatory activity against trinitrobenzenesulfonic acid-induced colitis in human PXR expressing transgenic C57/BL6 mouse assessed as decrease in colonic myeloperoxidase activity at 10 mg/kg, ip qd after 5 days using trimethylbenzidine as substrate by spectrophotometry; format: functional, organism-based; design: dose 10 mg/kg; settings: C57Bl/6; outline: as §1
Mus musculus [8] = assay: Antiinflammatory activity against trinitrobenzenesulfonic acid-induced colitis in human PXR expressing transgenic C57/BL6 mouse assessed as decrease in edema of colon at 10 mg/kg, ip administered on day 1 after TNBS challenge measured after 5 days; format: functional, organism-based; design: dose 10 mg/kg; settings: C57Bl/6; outline: as §2
Mus musculus [9] = assay: Antiinflammatory activity against trinitrobenzenesulfonic acid-induced colitis in human PXR expressing transgenic C57/BL6 mouse assessed as decrease in TNF-alpha protein level in colon at 10 mg/kg, ip qd after 5 days by ELISA; format: functional, organism-based; design: dose 10 mg/kg; settings: C57Bl/6; outline: as §1

Measured: Activity

C[C@H](CCCOS(=O)(=O)O)[C@H]1CC[C@H]2[C@@H]3CC[C@H]4C[C@H](OS(=O)(=O)O)[C@@H](OS(=O)(=O)O)C[C@]4(C)[C@H]3CC[C@]12C [SOLOMONSTEROL A]
active: all assays above
